Screens (PubChem BioAssay)
An excerpt weighted towards active compounds, which were near 0.79% of everything screened.
hIAP activ = human IAP activators, primary screen, biochemical, luminescence, uHTS. purified human IAP, CDP-Star luminescence, 30 min; active compounds read high; 1 = vehicle-only enzyme, 0 = enzyme-free background. activation factor at 10 µM. 330,000 compounds, 0.16% hits;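 active means activation factor of the enzyme at least 2-fold when tested at 20 µM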
Target sequence (P09923 whole entry, looked up): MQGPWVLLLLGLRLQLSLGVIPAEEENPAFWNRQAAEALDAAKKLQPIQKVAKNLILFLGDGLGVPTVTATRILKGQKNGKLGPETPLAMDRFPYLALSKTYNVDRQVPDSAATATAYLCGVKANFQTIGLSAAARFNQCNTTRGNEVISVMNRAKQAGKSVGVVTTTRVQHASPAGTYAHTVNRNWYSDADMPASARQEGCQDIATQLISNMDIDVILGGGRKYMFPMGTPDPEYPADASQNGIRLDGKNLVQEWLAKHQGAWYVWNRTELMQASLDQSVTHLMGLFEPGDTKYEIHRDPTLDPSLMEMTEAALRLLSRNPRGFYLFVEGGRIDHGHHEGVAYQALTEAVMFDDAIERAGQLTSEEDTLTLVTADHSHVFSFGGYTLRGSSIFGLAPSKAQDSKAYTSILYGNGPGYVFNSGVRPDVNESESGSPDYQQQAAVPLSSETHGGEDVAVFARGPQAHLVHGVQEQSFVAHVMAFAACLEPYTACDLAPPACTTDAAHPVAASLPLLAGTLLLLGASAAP
hIAP inh = human IAP inhibitors, primary screen, biochemical, luminescence, uHTS; purified IAP, CDP-Star luminescence, 30 min; 330,000 compounds, 0.12% hits; inhibition, % at 10 µM; AID 2544, 2010; Intestinal-type alkaline phosphatase (Homo sapiens), P09923;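 active means inhibition reaching a set limit with compound at 10 µM in the primary screen, cut at about 35% in these data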;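 further: plate controls were DMSO wells with enzyme for no effect and no-enzyme buffer wells for full effect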
mIAP inh = inhibitors of mouse IAP, primary screen, biochemical, luminescence, uHTS | intestinal alkaline phosphatase [Mus musculus] | purified mouse IAP, CDP-Star luminescence, 30 min | inhibition, % at 10 µM | 330,000 compounds, 0.2% hits | AID 2806, 2010;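 active means inhibition of at least 40% at 10 µM in the primary screen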;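 further: plate controls were DMSO with enzyme for no effect and no enzyme wells for full effect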
bIAP act = bovine intestinal alkaline phosphatase activators, primary screen, biochemical, bovine IAP, CDP-star luminescence | alkaline phosphatase, intestinal [Bos taurus] | purified bovine IAP, 30 min; active compounds read high; fold of DMSO-control signal, blank-subtracted | activation factor at 20 µM | 200,000 compounds, 0.17% hits | AID 1016, 2008;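 active means activation factor of 2 or more at 20 µM, a signal rise over negative controls twice the positive control's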
mIAP act = activators of mouse IAP, primary screen, biochemical, luminescence, uHTS. intestinal alkaline phosphatase [Mus musculus]. muIAP, CDP-Star luminescence, 30 min; active compounds read high; 1 = vehicle-only enzyme signal, 0 = enzyme-free wells. 330,000 compounds, 0.24% hits. activation factor at 10 µM;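 active means activation factor of at least 2 at 20 µM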
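Assay system: mouse IAP enzyme; reagent: chemiluminescent substrate CDP-Star; dosing: test compounds delivered from DMSO solution; schedule: 30 min at room temperature; measured by: luminescence from enzymatic CDP-Star hydrolysis; controls: DMSO-only wells and no-enzyme negative control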
bIAP inh = bovine intestinal alkaline phosphatase inhibitors, primary screen, selectivity assay for TNAP inhibitor project, biochemical, bovine IAP, CDP-star luminescence. 190,000 tested, under 10 active. purified bovine IAP, 30 min. AID 1019, 2008. alkaline phosphatase, intestinal [Bos taurus]. inhibition, % at 20 µM;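 active means over 50% inhibition of intestinal alkaline phosphatase at 20 µM in the single-dose screen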
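System: purified bovine intestinal alkaline phosphatase (IAP) enzyme; Input: IAP diluted 1/65,000,000 in the well; Measured by: CDP-star luminescence signal; Compound dosing: 20 µM single dose; Incubation: 30 min reaction at room temperature.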
mIAP inh conf = inhibitors of mouse IAP, confirmation, biochemical, luminescence, single concentration | shares compounds with mIAP inh | purified mouse IAP, CDP-Star luminescence, 30 min | inhibition, % at 10 µM | 11,000 compounds, 4.7% hits;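 active means inhibition of at least 40% at 10 µM in either of the two replicates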;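 further: plate controls were DMSO wells with enzyme for no effect and buffer wells lacking enzyme for full effect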
An asterisk follows results filed as active; i = inactive; . = no result shown.

SMILES	hIAP activ	hIAP inh	mIAP inh	bIAP act	mIAP act	bIAP inh	mIAP inh conf
NC(=O)c1sc2nc(-c3cccnc3)ccc2c1N	0.859	14.1	1.0	.	0.99	.	.
COc1ccc(N=C2NC(=O)/C(=C\c3ccco3)S2)cc1	0.988	1.2	40.3*	1.1	0.597	-6.6	58.9*
CCOc1cc(/C=N/Nc2nc(-c3cccs3)c(NC(C)=O)s2)ccc1O	0.86	14.0	41.4*	.	0.586	.	43.9*
CCN(C(=O)C(C)N1C(=O)/C(=C/c2ccco2)SC1=S)C1CCS(=O)(=O)C1 (configuration not stated)	0.997	0.3	50.9*	.	0.491	.	69.8*
Cc1c(Cl)cccc1NC(=O)NC1CCCCC1	0.914	8.6	-13.5	0.6	1.14	39.0	.
C#CCOCCOCCOCCNc1nc(N2CCOCC2)nc(N2CCN(C(=O)CCCCCCCCCCNC(=O)[C@@H](CCSC)n3cc(CCO)nn3)CC2)n1	0.967	3.3	-27.4	.	1.27	.	.
O=C(CCO)c1ccc(O)cc1	0.857	14.3	45.7*	0.9	0.543	9.0	47.2*
Cc1cc(Cl)ccc1NC(=S)NCCC(c1ccccc1)c1ccccc1	1.09	-8.7	-266.2	1.4	3.66*	-38.7	-105.2
COc1ccc(-c2nnn(CC(=O)N(Cc3cccs3)C(C)C(=O)NC3CCCC3)n2)cc1OC (configuration not stated)	0.945	5.5	-7.2	1.3	1.07	-25.0	.
CC(C)(C)c1ccc(O)c(N=Cc2cc3c(cc2[N+](=O)[O-])OCO3)c1	0.928	7.2	41.8*	.	0.582	.	49.2*
CCN1CCN(c2ccc(Nc3ccnc4ccccc34)cc2)CC1	1.01	-0.6	5.7	.	0.943	.	.
Cc1cc(C)cc(NC(=O)Nc2ccc(-n3ccc(C(F)(F)F)n3)cc2)c1	1.16	-16.1	-288.5	.	3.88*	.	-136.1
CC(=O)Nc1ccc(S(=O)(=O)N2CCN(C(=O)c3ncoc3-c3cccc(F)c3)CC2)cc1	0.999	0.1	-8.6	.	1.09	.	.
NC(=O)NC[C@@H]1CC[C@@H](Cc2ccc(-c3ccccc3)cc2)O1	.	.	-4.3	.	1.04	.	.
COc1ccc(N2CCN(C(=O)CCS(=O)(=O)c3ccc4c(c3)CCN4C(=O)C3CC3)CC2)cc1	1.4	-39.9	0.1	.	0.999	.	.
O=C(Nc1cccc(Cl)c1)C1CCCCC1	0.99	1.0	-0.6	.	1.01	.	.
CC(C(=O)Nc1ccc(C(=O)O)c(O)c1)N1C(=O)/C(=C\c2ccco2)SC1=S (configuration not stated)	1.2	-20.3	61.6*	.	0.384	.	73.2*
Cn1cccc1/C=C1\SC(=S)N(Nc2ccccc2)C1=O	1.2	-20.0	40.3*	.	0.597	.	49.7*
O=C(CSc1nnc(-c2ccco2)c(-c2ccco2)n1)Nc1ccccc1	0.904	9.6	45.3*	0.9	0.547	12.9	54.0*
CCn1c(SCC(=O)NC2CC2)nnc1-c1cccc(OC)c1	1.19	-18.5	-1.9	.	1.02	.	.
Cc1ccc(O)c(/C=N/NC(=O)C2=NNC(c3ccccc3)(c3ccccc3)C2)c1	.	.	.	1.1	.	-6.4	.
Oc1ccc(-c2csc(Nc3cccc4ccccc34)n2)cc1O	0.682	31.8	63.3*	.	0.367	.	80.0*
Cc1ccc(C)c(S(=O)(=O)Nc2ccc(O)c(Sc3ncn[nH]3)c2)c1	1.17	-17.1	74.8*	.	0.252	.	81.7*
N/C(=N\OC(=O)c1cccc2ccccc12)c1cccc([N+](=O)[O-])c1	0.946	5.4	-2.6	0.9	1.03	11.2	.
O=c1c(O)cccc2cc(O)c(O)c(O)c12	1.14	-13.5	60.8*	.	0.392	.	74.4*
SMILES	hIAP activ	hIAP inh	mIAP inh	bIAP act	mIAP act	bIAP inh	mIAP inh conf
O=c1[nH]n2c(=O)c3c([nH]c2c1N=Nc1cccc(Cl)c1)CCC3	.	.	.	1.2	.	-24.0	.
CC1(C(=O)NNC(=O)c2ccc(=O)oc2)CC1Br (configuration not stated)	1.02	-1.8	76.6*	.	0.234	.	70.7*
O=C(Nc1ccc(F)cc1)C1CCCCC1	1.11	-11.2	1.1	1.1	0.989	-6.0	.
Cc1ccc(NC(=O)NC2CCCCCCC2)cc1C	1.46	-45.5	-232.6	.	3.33*	.	-155.9
Cc1ccc(NC(=S)NCc2ccccc2)cc1S(=O)(=O)N1CCCCC1	1.58	-58.3	-480.6	1.4	5.81*	-38.0	-186.7
O=c1nc2s/c(=C\c3ccco3)c(=O)n2nc1Cc1ccc(F)cc1	0.867	13.3	46.3*	0.9	0.537	12.0	58.1*
c1coc(CNc2nc(-c3cccs3)cs2)c1	0.999	0.1	45.1*	1	0.549	2.4	48.8*
O=C1N[C@@H](Cc2cn(S(=O)(=O)c3c(F)c(F)c(F)c(F)c3F)c3ccccc23)C(=O)N[C@H]1Cc1ccccc1	0.881	11.9	0.8	.	0.992	.	.
CCCCn1nc(C(=O)N(C)CC(=O)Nc2ccc(F)c(F)c2F)ccc1=O	0.956	4.4	5.5	.	0.945	.	.
Cc1ccc(/C=c2\sc3nc(-c4ccco4)nn3c2=O)o1	1.03	-2.6	60.1*	1.1	0.399	-5.1	81.4*
C#CCOCCOCCOCCNc1nc(N2CCN(C(=O)CCCCCCCCCCNC(=O)[C@H]([C@@H](C)CC)n3cc(CCCCCN)nn3)CC2)nc(N2CCN(C(=O)CCCCCCCCCCNC(=O)[C@H]([C@@H](C)CC)n3cc(CCCCN=C(N)N)nn3)CC2)n1	1.16	-16.3	i	.	17.6*	.	i
Cc1ccccc1NC(=O)CSc1nnc(-c2ccco2)c(-c2ccco2)n1	0.988	1.2	52.5*	0.9	0.475	10.5	51.0*
COc1cccc(NC(=O)CN(C)S(=O)(=O)c2ccc3c(c2)CCC(=O)N3)c1	0.824	17.6	-9.9	.	1.1	.	.
Cc1nc2ccc(Br)cc2c(=O)n1Cc1cccs1	1.1	-9.6	-7.6	.	1.08	.	.
CCOC(=O)N1CCN(Cc2nc3cc(NC(=O)CC(C)C)ccc3n2CC)CC1	0.935	6.5	0.4	.	0.996	.	.
